Test results from ChEMBL document CHEMBL5226322, “Harnessing the Role of HDAC6 in Idiopathic Pulmonary Fibrosis: Design, Synthesis, Structural Analysis, and Biological Evaluation of Potent Inhibitors” (J Med Chem, 2021).
pIC50: −log10 of the molar value. Values after ≈ are worked out from the molar mass of the structure shown. Active and inactive are the calls of the source. The rule behind the calls is not given here.

Tests used:
Histone deacetylase 1 [1] = target: T1, Histone deacetylase 1 (Homo sapiens, UniProt Q13547); assay: Inhibition of HDAC1 in human NB-4 cells assessed as increase in acetylation of histone H3 at 5 uM incubated for 30 hrs by western blot analysis; assay type: cell-based
T1 sequence (Q13547 whole entry): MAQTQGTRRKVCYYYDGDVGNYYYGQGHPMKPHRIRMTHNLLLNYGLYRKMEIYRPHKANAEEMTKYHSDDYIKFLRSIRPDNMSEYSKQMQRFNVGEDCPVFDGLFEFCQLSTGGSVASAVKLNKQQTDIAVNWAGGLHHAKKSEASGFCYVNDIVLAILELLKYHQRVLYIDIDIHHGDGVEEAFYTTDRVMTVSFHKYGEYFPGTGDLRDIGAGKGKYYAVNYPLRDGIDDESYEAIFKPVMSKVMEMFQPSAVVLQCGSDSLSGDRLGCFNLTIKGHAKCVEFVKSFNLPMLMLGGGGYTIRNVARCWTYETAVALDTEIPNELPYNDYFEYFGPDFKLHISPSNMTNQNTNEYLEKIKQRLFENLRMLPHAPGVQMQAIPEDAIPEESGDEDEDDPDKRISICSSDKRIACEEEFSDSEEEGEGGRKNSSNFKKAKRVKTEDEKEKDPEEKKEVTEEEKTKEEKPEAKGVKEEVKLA
Method in brief: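 Whole lysates (35 μg) and acid-extracted histones (2 μg) run on SDS-PAGE and blotted for acetylated tubulin or acetyl-histone H3; GAPDH or H4 as loading controls.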

[2] = Metabolic stability in human liver microsome assessed as compound remaining at 5 uM in presence of NADPH by HPLC analysis; assay type: ADME; conditions: liver microsomes, read-out: Stability
Method in brief: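 Compound at 5 μM, added in MeCN, incubated at 37 °C in 100 mM phosphate buffer pH 7.4 with 0.5 mg/mL human liver microsomal protein. Reaction started with an NADPH-generating system (2 mM NADPH, glucose-6-phosphate, G6P dehydrogenase, MgCl2). Stopped with MeCN at time points over 0–60 min. Remaining compound measured by RP-18 HPLC-UV at 254 nm, in triplicate. First-order depletion constant k; CLint = k × incubation volume / microsomal protein.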

Homo sapiens [3] = organism: Homo sapiens; assay: Inhibition of broncho-sphere formation in IPF patient derived human lung organoid assessed as inhibition of 3D organoid formation at 0.1 to 50 nM incubated for 14 days by Bright-field microscopy analysis; assay type: functional; conditions: dose 0.1-50 nM, time 14.0 day
Method in brief: (§1)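 Airway basal cells from bronchial brushings of IPF patients, 10⁴ cells in Matrigel on transwell inserts with 1:1 BEGM/DMEM. Treated 14 days (1–50 nM per methods; 0.1–50 nM per legend), medium changed every 7 days.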

[4] = target: T2, Protein deacetylase HDAC6 (Homo sapiens, UniProt Q9UBN7); assay: Inhibition of human recombinant HDAC6 using ZMAL (Z-(Ac)Lys-AMC) as fluorogenic substrate incubated for 120 mins by microplate reader assay
T2 sequence (Q9UBN7 whole entry): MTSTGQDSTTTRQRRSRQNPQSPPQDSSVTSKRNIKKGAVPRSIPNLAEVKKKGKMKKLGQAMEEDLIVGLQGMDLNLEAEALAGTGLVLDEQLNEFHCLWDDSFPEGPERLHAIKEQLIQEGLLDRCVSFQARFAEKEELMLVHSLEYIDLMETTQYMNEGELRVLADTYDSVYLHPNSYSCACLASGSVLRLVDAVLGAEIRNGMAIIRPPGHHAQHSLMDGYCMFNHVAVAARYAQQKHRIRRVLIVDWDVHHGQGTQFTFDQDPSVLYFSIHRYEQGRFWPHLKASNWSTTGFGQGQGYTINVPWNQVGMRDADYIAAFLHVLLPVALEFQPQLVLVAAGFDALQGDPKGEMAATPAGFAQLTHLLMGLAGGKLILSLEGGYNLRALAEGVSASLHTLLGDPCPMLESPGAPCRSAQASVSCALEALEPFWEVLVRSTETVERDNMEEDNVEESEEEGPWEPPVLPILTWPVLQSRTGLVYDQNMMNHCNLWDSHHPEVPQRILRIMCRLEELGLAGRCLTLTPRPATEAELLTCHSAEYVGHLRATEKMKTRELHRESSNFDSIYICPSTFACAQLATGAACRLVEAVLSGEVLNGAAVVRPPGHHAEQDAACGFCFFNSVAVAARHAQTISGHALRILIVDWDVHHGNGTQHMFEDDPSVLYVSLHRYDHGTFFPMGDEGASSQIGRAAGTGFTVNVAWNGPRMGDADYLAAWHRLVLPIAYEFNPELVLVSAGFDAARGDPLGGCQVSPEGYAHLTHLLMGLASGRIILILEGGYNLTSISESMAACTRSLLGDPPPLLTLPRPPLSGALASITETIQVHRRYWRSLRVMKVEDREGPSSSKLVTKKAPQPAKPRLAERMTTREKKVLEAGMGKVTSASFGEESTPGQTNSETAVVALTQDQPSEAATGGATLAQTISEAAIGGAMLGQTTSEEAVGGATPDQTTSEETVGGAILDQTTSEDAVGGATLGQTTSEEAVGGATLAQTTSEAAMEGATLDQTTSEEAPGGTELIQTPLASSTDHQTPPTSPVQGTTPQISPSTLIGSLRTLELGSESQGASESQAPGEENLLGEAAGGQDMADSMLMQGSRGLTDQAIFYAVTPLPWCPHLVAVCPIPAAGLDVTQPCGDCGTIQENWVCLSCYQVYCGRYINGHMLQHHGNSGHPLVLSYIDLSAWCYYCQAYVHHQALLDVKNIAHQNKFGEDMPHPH

[5] = Solubility of the compound at pH 3 PBS buffer incubated for 24 hrs by HPLC-UV analysis; assay type: physicochemical; conditions: pH 3, 24 h
Method in brief: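 Compound from 10 mM DMSO stock diluted to 250 μM (2.5% DMSO), either in 50 mM acetic acid (pH 3.0) or in 50 mM aqueous PBS (pH 7.4). Shaken 24 h at 25 °C, PTFE-filtered and diluted 1:2. Quantified by RP-18 HPLC-UV at 254 nm against a 250 μM standard in MeCN/water. Run in triplicate and averaged.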

Airway basal cell [6] = assay: Inhibition of cell proliferation in IPF patient derived human Airway basal cell at 20 to 50 nM incubated for 14 days by MTT assay; assay type: functional, cell-based; conditions: dose 20-50 nM, time 14.0 day
Method in brief: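 IPF patient airway basal cell 3D organoid cultures (10⁴ cells in Matrigel, 1:1 BEGM/DMEM) treated 14 days at 1–50 nM, medium changed weekly. Proliferation read by colorimetric MTT on day 14. Mean ± SEM of triplicates, n=3; repeated-measures ANOVA/Friedman test. Reported IC50 is the mean of the count-based and MTT-based IC50s.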

Histone deacetylase 1 [7] = target: T1, Histone deacetylase 1; assay: Inhibition of human recombinant HDAC1 using ZMAL (Z-(Ac)Lys-AMC) as fluorogenic substrate incubated for 120 mins by microplate reader assay
Airway basal cell [8] = assay: Inhibition of spheroid count in IPF patient derived human Airway basal cell assessed as reduction in sphere count at 20 to 50 nM incubated for 14 days by Bright-field microscopy analysis; assay type: functional, cell-based; conditions: dose 20-50 nM, time 14.0 day; method in brief: as §1
Homo sapiens [9] = organism: Homo sapiens; assay: Antifibrotic activity in TGF-beta1-induced human Lung parenchyma assessed as inhibition of alpha-SMA mRNA expression at 4.1 uM incubated upto 7 days by qRT-PCR analysis; assay type: functional; conditions: time <= 7.0 day
Method in brief: (§2)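 Human lung parenchyma pieces (2 mm³) cultured in DMEM with TGF-β1 (10 ng/mL) plus compound at 0.41 or 4.1 μM or vehicle (0.1% DMSO). Tissue collected on day 7, homogenized, total RNA purified, then qRT-PCR for HDAC6, collagen I, collagen III, αSMA and fibronectin. Relative expression by the 2^-Ct method; n=3, paired t test.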

Homo sapiens [10] = organism: Homo sapiens; assay: Antifibrotic activity in TGF-beta1-induced human Lung parenchyma assessed as inhibition of fibronectin mRNA expression at 4.1 uM incubated upto 7 days by qRT-PCR analysis; assay type: functional; conditions: time <= 7.0 day; method in brief: as §2
Heart [11] = assay: Cardiotoxicity in Langendorff-perfused Sprague-Dawley rat heart assessed as effect on HR at 10 uM by ECG analysis (reference value: 235.7 +/-8.3 bpm); assay type: toxicity, tissue-based
Heart [12] = assay: Cardiotoxicity in Langendorff-perfused Sprague-Dawley rat heart assessed as effect on PQ interval time at 1 uM by ECG analysis (reference value: 43.6 +/-2.5 milliseconds); assay type: toxicity, tissue-based

In the case of `CN1CCC2(CC1)c1ccccc1N(Cc1ccc(C(=O)NO)cc1)C2c1ccccc1F` (racemic), the inhibition (Histone deacetylase 1 [1]) was “Active”, the remaining at 5 µM [2] was 100% and the inhibition (Homo sapiens [3]) was “Dose-Dependent Effect”. The pIC50 [4] was 7.55, the solubility [5] was 456 µM (≈ 203 µg/mL) and the inhibition (Airway basal cell [6]) was “Active”. The pIC50 (Histone deacetylase 1 [7]) was 5.31 and the inhibition (Airway basal cell [8]) was “Active”.
With `CC1(C)c2ccccc2N(Cc2ccc(C(=O)NO)cc2)C1c1cccnc1` (racemic) the inhibition (Histone deacetylase 1 [1]) was “inactive”, the remaining at 5 µM [2] was 100% and the inhibition (Homo sapiens [3]) was “Dose-Dependent Effect”. The Activity (Homo sapiens [9]) was “Active”, the Activity (Homo sapiens [10]) was “Active” and the Activity (Heart [11]) was 207.9 bpm. For the same molecule, the pIC50 [4] was 7.38, the solubility [5] was 459 µM (≈ 171 µg/mL) and the inhibition (Airway basal cell [6]) was “Active”. For the same molecule, the Time (Heart [12]) was 44.5 ms, the pIC50 (Histone deacetylase 1 [7]) was 5.27 and the inhibition (Airway basal cell [8]) was “Active”.
